Measured values taken from ChEMBL document CHEMBL1155278, “3,4-Diaryl-isoxazoles and -imidazoles as potent dual inhibitors of p38alpha mitogen activated protein kinase and casein kinase 1delta” (J Med Chem, 2009).

Assays:
[1] = target: Tyrosine-protein kinase SYK (Homo sapiens) (UniProt P43405); assay: Inhibition of SYK assessed as residual activity at 0.1 uM by Cherenkov counting relative to control in presence of 20 uM ATP
How it was run: (§1)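 Single-concentration screen at 0.1 μM in a 76-kinase panel. ATP for each kinase was set near its Km for ATP. Residual activity is given as a percentage of control assays without compound, mean of n = 3 ± SD.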

[2] = target: MAP kinase-interacting serine/threonine-protein kinase 2 (Homo sapiens) (UniProt Q9HBH9); assay: Inhibition of MNK2 assessed as residual activity at 0.1 uM by Cherenkov counting relative to control in presence of 50 uM ATP
Sequence of MAP kinase-interacting serine/threonine-protein kinase 2 (Homo sapiens) (Q9HBH9 whole entry, looked up): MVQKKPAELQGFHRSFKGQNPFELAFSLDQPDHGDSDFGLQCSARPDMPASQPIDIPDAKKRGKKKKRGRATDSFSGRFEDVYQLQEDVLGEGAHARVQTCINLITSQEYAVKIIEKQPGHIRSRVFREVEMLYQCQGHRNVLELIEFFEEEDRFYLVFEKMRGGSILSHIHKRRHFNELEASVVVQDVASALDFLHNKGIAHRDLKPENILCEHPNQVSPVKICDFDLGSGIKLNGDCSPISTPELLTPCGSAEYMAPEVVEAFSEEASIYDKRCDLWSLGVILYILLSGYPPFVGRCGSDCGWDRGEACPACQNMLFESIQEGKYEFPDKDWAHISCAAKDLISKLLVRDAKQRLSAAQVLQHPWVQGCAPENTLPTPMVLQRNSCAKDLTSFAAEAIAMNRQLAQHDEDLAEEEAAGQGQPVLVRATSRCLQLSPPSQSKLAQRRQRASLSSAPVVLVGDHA
How it was run: (§2)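 Single-concentration selectivity screen at 0.1 μM against a panel of 76 protein kinases. Each kinase was run at an ATP level approximating its Km for ATP. Output is mean residual activity as % of the control assay without compound, n = 3 ± SD.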

[3] = target: Mitogen-activated protein kinase 14 (Homo sapiens, UniProt Q16539); assay: Inhibition of p38alpha assessed as residual activity at 0.1 uM by Cherenkov counting relative to control; how it was run: as §1
Sequence of Mitogen-activated protein kinase 14 (Q16539 whole entry): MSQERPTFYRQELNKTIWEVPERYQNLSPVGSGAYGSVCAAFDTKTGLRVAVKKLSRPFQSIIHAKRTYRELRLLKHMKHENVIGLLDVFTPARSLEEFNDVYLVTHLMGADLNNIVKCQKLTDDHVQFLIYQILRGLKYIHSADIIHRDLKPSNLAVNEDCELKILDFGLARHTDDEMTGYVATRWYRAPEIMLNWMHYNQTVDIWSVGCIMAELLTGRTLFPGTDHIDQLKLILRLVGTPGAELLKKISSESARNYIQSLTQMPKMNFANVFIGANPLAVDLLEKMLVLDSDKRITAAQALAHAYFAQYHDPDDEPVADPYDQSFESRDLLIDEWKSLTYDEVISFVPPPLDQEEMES

[4] = target: Protein kinase C alpha type (Homo sapiens) (UniProt P17252); assay: Inhibition of PKCalpha assessed as residual activity at 0.1 uM by Cherenkov counting relative to control in presence of 20 uM ATP; how it was run: as §1
[5] = target: Maternal embryonic leucine zipper kinase (Homo sapiens) (UniProt Q14680); assay: Inhibition of MELK assessed as residual activity at 0.1 uM by Cherenkov counting relative to control in presence of 50 uM ATP; how it was run: as §2
Sequence of Maternal embryonic leucine zipper kinase (Homo sapiens) (Q14680 whole entry, looked up): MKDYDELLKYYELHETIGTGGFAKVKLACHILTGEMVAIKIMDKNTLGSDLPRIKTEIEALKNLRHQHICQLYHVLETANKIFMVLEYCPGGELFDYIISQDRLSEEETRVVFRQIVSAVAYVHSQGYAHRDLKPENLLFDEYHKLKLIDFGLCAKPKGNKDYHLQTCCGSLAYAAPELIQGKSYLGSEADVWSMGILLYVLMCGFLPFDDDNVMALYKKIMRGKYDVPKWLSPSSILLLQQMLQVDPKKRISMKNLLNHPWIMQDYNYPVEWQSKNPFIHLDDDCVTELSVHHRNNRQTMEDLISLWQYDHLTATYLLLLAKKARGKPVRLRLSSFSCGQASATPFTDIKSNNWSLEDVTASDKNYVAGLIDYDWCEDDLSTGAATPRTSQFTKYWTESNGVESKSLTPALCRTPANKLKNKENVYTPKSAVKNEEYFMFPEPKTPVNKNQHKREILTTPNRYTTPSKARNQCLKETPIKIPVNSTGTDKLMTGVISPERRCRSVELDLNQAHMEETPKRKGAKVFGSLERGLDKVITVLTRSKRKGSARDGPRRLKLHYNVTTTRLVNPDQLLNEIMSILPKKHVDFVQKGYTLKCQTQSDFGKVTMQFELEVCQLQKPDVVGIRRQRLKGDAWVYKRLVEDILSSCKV

[6] = target: T1, Serine/threonine-protein kinase Chk1 (Homo sapiens) (UniProt O14757); assay: Inhibition of CHK1 assessed as residual activity at 0.1 uM by Cherenkov counting relative to control in presence of 20 uM ATP
T1 sequence (whole entry): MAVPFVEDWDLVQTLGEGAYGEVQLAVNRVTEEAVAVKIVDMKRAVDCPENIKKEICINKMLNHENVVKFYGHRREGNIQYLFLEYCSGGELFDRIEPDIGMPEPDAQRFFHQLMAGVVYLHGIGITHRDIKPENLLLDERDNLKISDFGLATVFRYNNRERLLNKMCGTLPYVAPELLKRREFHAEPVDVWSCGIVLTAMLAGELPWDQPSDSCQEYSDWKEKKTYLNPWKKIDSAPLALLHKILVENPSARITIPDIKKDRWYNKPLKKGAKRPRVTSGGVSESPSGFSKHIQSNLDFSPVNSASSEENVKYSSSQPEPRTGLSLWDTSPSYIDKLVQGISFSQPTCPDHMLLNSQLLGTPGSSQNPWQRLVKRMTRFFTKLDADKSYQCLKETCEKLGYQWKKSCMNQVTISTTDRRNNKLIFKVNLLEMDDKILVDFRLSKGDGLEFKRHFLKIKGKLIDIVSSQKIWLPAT
How it was run: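 Single-concentration screen at 0.1 µM across a panel of 76 protein kinases. Each kinase was run at an ATP concentration approximating its ATP Km. Results are % mean residual activity versus control assays without compound (n = 3 ± SD).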

[7] = target: RAC-alpha serine/threonine-protein kinase (Homo sapiens) (UniProt P31749); assay: Inhibition of PKBalpha assessed as residual activity at 10 uM by Cherenkov counting relative to control in presence of 5 uM ATP
Sequence of RAC-alpha serine/threonine-protein kinase (Homo sapiens) (P31749 whole entry): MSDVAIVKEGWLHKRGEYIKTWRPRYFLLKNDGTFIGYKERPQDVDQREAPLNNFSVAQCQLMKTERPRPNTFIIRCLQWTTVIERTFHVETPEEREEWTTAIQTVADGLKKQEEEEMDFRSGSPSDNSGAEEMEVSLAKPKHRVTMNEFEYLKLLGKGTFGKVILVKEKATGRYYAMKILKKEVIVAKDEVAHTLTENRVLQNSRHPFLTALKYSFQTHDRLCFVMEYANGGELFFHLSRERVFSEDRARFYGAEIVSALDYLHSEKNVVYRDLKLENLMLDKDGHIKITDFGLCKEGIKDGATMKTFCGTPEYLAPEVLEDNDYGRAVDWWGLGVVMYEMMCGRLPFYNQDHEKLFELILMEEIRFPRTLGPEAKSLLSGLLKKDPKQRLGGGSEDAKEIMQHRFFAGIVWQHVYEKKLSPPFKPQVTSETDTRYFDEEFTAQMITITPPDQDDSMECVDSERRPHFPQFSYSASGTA
How it was run: (§3)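 Single-concentration profiling at 10 μM in a 78-kinase panel. Kinase activity is expressed as a percentage of control assays run without compound.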

[8] = target: Serine/threonine-protein kinase Chk2 (Homo sapiens) (UniProt O96017); assay: Inhibition of CHK2 assessed as residual activity at 10 uM by Cherenkov counting relative to control in presence of 20 uM ATP
Sequence of Serine/threonine-protein kinase Chk2 (Homo sapiens) (O96017 whole entry): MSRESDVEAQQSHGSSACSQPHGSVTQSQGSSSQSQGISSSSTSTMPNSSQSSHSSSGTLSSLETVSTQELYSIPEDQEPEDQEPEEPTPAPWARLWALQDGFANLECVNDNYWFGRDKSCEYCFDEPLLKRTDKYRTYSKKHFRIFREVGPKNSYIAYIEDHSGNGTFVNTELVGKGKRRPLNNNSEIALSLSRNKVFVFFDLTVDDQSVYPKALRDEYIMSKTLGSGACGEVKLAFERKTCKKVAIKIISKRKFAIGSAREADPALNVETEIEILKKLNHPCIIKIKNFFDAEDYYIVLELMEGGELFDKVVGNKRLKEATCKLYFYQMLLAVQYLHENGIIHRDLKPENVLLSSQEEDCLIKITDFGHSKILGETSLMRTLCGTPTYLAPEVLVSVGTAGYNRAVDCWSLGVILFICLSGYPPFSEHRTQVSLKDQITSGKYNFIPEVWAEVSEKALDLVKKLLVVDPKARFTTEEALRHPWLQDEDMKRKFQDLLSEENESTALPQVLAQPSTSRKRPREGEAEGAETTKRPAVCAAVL
How it was run: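 Single-point profiling at 10 µM in a panel of 78 protein kinases. Kinase activity is expressed as a percentage relative to control assays without compound.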

[9] = target: T2, Serine/threonine-protein kinase D1 (Homo sapiens) (UniProt Q15139); assay: Inhibition of PKD1 assessed as residual activity at 10 uM by Cherenkov counting relative to control in presence of 50 uM ATP; how it was run: as §3
T2 sequence (whole entry): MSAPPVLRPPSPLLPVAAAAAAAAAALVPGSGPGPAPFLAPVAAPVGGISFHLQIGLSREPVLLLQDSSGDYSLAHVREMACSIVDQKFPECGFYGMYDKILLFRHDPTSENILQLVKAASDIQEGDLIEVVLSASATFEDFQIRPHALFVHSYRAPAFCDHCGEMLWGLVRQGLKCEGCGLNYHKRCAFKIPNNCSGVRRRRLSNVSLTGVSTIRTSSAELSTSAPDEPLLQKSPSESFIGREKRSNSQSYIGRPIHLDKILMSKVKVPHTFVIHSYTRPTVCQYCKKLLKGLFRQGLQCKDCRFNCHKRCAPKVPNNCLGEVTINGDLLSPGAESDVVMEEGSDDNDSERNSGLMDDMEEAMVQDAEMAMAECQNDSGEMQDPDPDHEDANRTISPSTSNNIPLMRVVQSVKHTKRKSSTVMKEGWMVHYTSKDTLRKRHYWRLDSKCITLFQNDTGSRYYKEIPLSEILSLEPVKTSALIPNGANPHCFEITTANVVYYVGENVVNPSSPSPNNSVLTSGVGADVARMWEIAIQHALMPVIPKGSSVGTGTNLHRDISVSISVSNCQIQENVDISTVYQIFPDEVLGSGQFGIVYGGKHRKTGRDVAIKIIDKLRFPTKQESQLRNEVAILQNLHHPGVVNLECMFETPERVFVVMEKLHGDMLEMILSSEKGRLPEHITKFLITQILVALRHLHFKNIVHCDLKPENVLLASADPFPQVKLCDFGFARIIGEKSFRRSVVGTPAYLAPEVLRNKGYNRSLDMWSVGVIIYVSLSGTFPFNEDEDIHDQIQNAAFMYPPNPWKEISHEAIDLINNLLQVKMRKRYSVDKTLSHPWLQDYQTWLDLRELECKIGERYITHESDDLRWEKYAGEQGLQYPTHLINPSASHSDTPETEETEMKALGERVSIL

[10] = target: Serine/threonine-protein kinase PLK1 (Homo sapiens) (UniProt P53350); assay: Inhibition of okadaic acid-induced PLK1 assessed as residual activity at 10 uM by Cherenkov counting relative to control in presence of 5 uM ATP; how it was run: as §3
Sequence of Serine/threonine-protein kinase PLK1 (Homo sapiens) (P53350 whole entry): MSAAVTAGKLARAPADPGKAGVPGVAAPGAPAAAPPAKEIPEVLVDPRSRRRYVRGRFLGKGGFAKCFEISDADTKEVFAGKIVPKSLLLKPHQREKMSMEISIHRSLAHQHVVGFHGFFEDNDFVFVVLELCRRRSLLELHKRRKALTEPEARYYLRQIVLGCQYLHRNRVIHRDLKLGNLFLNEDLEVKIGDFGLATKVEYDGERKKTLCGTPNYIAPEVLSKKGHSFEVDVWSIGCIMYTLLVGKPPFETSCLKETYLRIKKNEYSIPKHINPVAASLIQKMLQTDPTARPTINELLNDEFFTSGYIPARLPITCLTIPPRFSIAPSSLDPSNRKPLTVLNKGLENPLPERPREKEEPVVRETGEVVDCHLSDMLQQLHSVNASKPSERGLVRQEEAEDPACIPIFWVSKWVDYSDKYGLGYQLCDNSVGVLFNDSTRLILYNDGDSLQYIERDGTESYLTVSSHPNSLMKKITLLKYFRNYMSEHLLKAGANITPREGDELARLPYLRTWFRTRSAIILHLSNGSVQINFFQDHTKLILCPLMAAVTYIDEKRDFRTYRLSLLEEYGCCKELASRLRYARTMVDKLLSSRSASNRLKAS

[11] = target: 3-phosphoinositide-dependent protein kinase 1 (Homo sapiens) (UniProt O15530); assay: Inhibition of PDK1 assessed as residual activity at 10 uM by Cherenkov counting relative to control in presence of 20 uM ATP
Sequence of 3-phosphoinositide-dependent protein kinase 1 (Homo sapiens) (O15530 whole entry, looked up): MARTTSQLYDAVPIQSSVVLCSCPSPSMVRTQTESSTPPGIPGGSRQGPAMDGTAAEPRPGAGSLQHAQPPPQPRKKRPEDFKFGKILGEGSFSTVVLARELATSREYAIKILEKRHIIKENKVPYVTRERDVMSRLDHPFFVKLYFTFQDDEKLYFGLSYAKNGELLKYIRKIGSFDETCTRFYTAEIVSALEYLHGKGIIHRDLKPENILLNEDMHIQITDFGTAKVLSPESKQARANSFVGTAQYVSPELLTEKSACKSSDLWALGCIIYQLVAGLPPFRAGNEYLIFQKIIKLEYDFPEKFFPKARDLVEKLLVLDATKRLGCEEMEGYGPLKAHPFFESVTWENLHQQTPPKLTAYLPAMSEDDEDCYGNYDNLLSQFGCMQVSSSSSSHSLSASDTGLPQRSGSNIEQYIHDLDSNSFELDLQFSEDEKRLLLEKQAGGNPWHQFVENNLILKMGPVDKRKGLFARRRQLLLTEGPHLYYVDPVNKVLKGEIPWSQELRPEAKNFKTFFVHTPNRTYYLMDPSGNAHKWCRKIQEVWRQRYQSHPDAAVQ

Activity [1] [%]	Activity [2] [%]	Activity [3] [%]	Activity [4] [%]	Activity [5] [%]	Activity [6] [%]	Activity [7] [%]	Activity [8] [%]	Activity [9] [%]	Activity [10] [%]	Activity [11] [%]	SMILES
86	85	3	110	81	80						COc1ccc(/C=C/C(=O)Nc2cc(-c3[nH]c(SC)nc3-c3ccc(F)cc3)ccn2)c(OC)c1
86	88	5	103	92	88						COc1ccc(/C=C/C(=O)Nc2cc(-c3[nH]c([S+](C)[O-])nc3-c3ccc(F)cc3)ccn2)c(OC)c1 (configuration not stated)
						94	109	89	105	85	CC(C)c1noc(-c2ccc(F)cc2)c1-c1ccncc1
						94	104	60	104	82	CC(C)c1onc(-c2ccc(F)cc2)c1-c1ccncc1
